Converted amounts (≈) assume the structure as drawn.
Columns and labels:
Pseudomonas aeruginosa = test: Antibacterial activity against Pseudomonas aeruginosa PAO1 after 18 to 24 hrs by broth microdilution method; assay type: functional
In short: (§1)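 Broth microdilution following CLSI guidelines in Mueller Hinton broth. Compounds in DMSO, diluted to 2% DMSO final, 11 doubling dilutions from 64 to 0.06 μg/mL. Incubated at 35 °C for 18−24 h; growth read by absorbance at 620 nm.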

[1] = biological target: Voltage-gated inwardly rectifying potassium channel KCNH2 (Homo sapiens, UniProt Q12809); test: Inhibition of human ERG by ionworks HT assay
Chain of Voltage-gated inwardly rectifying potassium channel KCNH2 (Q12809 whole entry): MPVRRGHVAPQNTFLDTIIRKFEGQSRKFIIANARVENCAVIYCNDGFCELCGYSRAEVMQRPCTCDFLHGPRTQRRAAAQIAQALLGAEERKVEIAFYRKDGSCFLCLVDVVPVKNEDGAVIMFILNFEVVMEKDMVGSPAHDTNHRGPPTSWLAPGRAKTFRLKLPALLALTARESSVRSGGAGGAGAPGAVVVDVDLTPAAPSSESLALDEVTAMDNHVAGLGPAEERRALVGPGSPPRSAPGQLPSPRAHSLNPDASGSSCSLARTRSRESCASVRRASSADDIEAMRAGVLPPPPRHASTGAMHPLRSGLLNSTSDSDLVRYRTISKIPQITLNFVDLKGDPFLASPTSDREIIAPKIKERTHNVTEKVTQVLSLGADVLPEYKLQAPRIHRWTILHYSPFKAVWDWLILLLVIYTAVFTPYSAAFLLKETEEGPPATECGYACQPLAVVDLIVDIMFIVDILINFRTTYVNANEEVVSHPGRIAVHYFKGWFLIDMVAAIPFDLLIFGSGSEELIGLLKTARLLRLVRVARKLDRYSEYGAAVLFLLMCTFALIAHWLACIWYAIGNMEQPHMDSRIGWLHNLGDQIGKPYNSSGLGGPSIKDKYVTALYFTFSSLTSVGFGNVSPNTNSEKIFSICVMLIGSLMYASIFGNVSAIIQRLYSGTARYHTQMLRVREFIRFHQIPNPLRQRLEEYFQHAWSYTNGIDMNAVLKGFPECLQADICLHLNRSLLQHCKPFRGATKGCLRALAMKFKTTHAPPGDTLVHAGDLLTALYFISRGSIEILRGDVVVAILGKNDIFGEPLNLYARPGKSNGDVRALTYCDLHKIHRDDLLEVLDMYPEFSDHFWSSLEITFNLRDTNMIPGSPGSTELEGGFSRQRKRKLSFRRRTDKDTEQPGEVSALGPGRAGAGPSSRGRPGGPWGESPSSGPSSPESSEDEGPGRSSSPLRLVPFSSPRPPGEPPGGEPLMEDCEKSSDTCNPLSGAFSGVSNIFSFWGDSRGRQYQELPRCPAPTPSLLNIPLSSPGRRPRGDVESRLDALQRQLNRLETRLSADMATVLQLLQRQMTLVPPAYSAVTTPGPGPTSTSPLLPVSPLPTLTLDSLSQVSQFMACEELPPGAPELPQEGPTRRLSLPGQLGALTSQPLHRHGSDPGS

[2] = Clearance in Wistar Han rat at 4 mg/kg, iv; assay type: ADME, organism-based; parameters: dose 4 mg/kg, route intravenous; conditions: in vivo
In short: (§2)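 Groups of three Wistar Han rats received a bolus injection into a cannulated jugular vein. Serial 200 μL whole-blood samples taken over time; plasma drug measured by LC-MS/MS; parameters estimated by noncompartmental analysis.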

Escherichia coli = test: Antibacterial activity against Escherichia coli W3110 after 18 to 24 hrs by broth microdilution method; assay type: functional; conditions: K-12 substr. W3110; in short: as §1
Staphylococcus aureus [3] = test: Antibacterial activity against Staphylococcus aureus ARC516 infected in CD1 mouse neutropenic thigh infection model assessed as 1 log reduction in colony forming unit per […] at 12 mg/kg, ip qd administered 2 hrs post-infection measured 24 hrs post-treatment relative to vehicle treated control; assay type: functional; conditions: route intraperitoneal
In short: (§3)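 CD-1 mice were made neutropenic with ip cyclophosphamide, 150 mg/kg at 4 days and 100 mg/kg at 1 day before infection. Methicillin-susceptible strain, target inoculum 5 × 10⁵ cfu/thigh. Groups of five received ip drug q.d. in 5% dextrose with lactic acid, pH 5.0, starting 2 h post-infection; five mice got vehicle. At 24 h, thighs were homogenized, plated on tryptic soy agar and incubated at 37 °C overnight for cfu.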

Staphylococcus aureus [4] = test: Antibacterial activity against methicillin-susceptible Staphylococcus aureus after 18 to 24 hrs by broth microdilution method; assay type: functional; in short: as §1
[5] = Volume of distribution in Wistar Han rat at 4 mg/kg, iv; assay type: ADME, organism-based; parameters: dose 4 mg/kg, route intravenous; conditions: in vivo; in short: as §2
[6] = Octanol-phosphate buffer partition coefficient, log D of the compound at pH 7.4 by LC/MS/UV analysis; conditions: octanol/phosphate buffer
Staphylococcus aureus [7] = test: Antibacterial activity against Staphylococcus aureus ARC516 infected in CD1 mouse neutropenic thigh infection model assessed as 1 log reduction in colony forming unit per […] at 36 mg/kg, ip qd administered 2 hrs post-infection measured 24 hrs post-treatment relative to vehicle treated control; assay type: functional; conditions: route intraperitoneal; in short: as §3
Staphylococcus aureus [8] = test: Antibacterial activity against Staphylococcus aureus ARC516 infected in CD1 mouse neutropenic thigh infection model assessed as 1 log reduction in colony forming unit per […] at 24 mg/kg, ip qd administered 2 hrs post-infection measured 24 hrs post-treatment relative to vehicle treated control; assay type: functional; conditions: route intraperitoneal; in short: as §3
[9] = AUC in Wistar Han rat at 4 mg/kg, iv; assay type: ADME, organism-based; parameters: dose 4 mg/kg, route intravenous; conditions: plasma; in short: as §2
[10] = Clearance in Beagle dog at 3 mg/kg, iv; assay type: ADME, organism-based, Canis lupus familiaris; parameters: dose 3 mg/kg, route intravenous; conditions: in vivo
In short: (§4)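 Plasma was sampled from 0 to 24 h and drug measured by LC–MS/MS. Parameters came from noncompartmental analysis.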

[11] = AUC in Beagle dog at 3 mg/kg, iv; assay type: ADME, organism-based, Canis lupus familiaris; parameters: dose 3 mg/kg, route intravenous; conditions: plasma; in short: as §4
Mus musculus [12] = test: AUC (infinity) in Staphylococcus aureus ARC516 infected in CD1 mouse neutropenic thigh infection model at 36 mg/kg, ip qd by LC-MS/MS analysis; assay type: ADME, organism-based; parameters: dose 36 mg/kg, route intraperitoneal, time infinity; conditions: in vivo
In short: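 Plasma exposure in CD-1 mice, measured for analysis of the efficacy studies. Groups of three mice were sacrificed at timed intervals and whole blood was drawn by cardiac puncture. Plasma compound levels were measured by LC–MS/MS, and parameters were estimated by a noncompartmental model.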

Mus musculus [13] = test: AUC (infinity) in Staphylococcus aureus ARC516 infected in CD1 mouse neutropenic thigh infection model at 24 mg/kg, ip qd by LC-MS/MS analysis; assay type: ADME, organism-based; parameters: time infinity, dose 24 mg/kg, route intraperitoneal; conditions: in vivo
In short: (§5)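 CD-1 mice made neutropenic with ip cyclophosphamide (150 mg/kg day −4, 100 mg/kg day −1), thigh-infected with S. aureus ARC516 (target 5 × 10⁵ cfu/thigh). Dosed ip once daily starting 2 h post-infection, in 5% dextrose with lactic acid, pH 5.0. Groups of three sacrificed at timed intervals; cardiac-puncture blood; plasma analysed by LC-MS/MS; noncompartmental analysis.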

Mus musculus [14] = test: AUC (infinity) in Staphylococcus aureus ARC516 infected in CD1 mouse neutropenic thigh infection model at 48 mg/kg, ip qd by LC-MS/MS analysis; assay type: ADME, organism-based; parameters: dose 48 mg/kg, route intraperitoneal, time infinity; conditions: in vivo; in short: as §5
[15] = Half life in Beagle dog at 3 mg/kg, iv; assay type: ADME, organism-based, Canis lupus familiaris; parameters: dose 3 mg/kg, route intravenous; conditions: in vivo; in short: as §4
Mus musculus [16] = test: AUC (infinity) in Staphylococcus aureus ARC516 infected in CD1 mouse neutropenic thigh infection model at 12 mg/kg, ip qd by LC-MS/MS analysis; assay type: ADME, organism-based; parameters: time infinity, dose 12 mg/kg, route intraperitoneal; conditions: in vivo; in short: as §5
[17] = Inhibition of Escherichia coli ATPase activity of topoisomerase 4 ParC/ParE subunit assessed as reduction in inorganic phosphate production after 24 hrs by ammonium molybdate/malachite-green based assay
In short: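 Each reaction contained 0.5 nM each of E. coli ParC and ParE, 0.16 mM ATP and 0.005 mg/mL sheared salmon sperm DNA in 20 mM Tris pH 8.0 with 50 mM ammonium acetate, 8.0 mM MgCl₂, 0.5 mM EDTA, 5 mM DTT, 2.5% glycerol and 0.005% Brij-35. Compound dilution series; 24 h at room temperature. Quenched with malachite green; absorbance read at 650 nm. IC50 is the mean of three replicate experiments.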

[18] = Volume of distribution in Beagle dog at 3 mg/kg, iv; assay type: ADME, organism-based, Canis lupus familiaris; parameters: dose 3 mg/kg, route intravenous; conditions: in vivo; in short: as §4
Streptococcus pneumoniae = test: Antibacterial activity against penicillin-susceptible Streptococcus pneumoniae D39 after 18 to 24 hrs by broth microdilution method; assay type: functional
In short: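 CLSI broth microdilution in 2.2% (w/v) Mueller Hinton broth with 0.65% (v/v) lysed horse blood. Compounds diluted from DMSO to 2% DMSO final, 11 doubling dilutions from 64 to 0.06 μg/mL. Incubated at 35 °C for 18−24 h; read at 620 nm.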

[19] = Half life in Wistar Han rat at 4 mg/kg, iv; assay type: ADME, organism-based; parameters: dose 4 mg/kg, route intravenous; conditions: in vivo; in short: as §2
[20] = Fraction unbound in human plasma at 10 uM after 16 hrs by equilibrium dialysis
Staphylococcus aureus [21] = test: Antibacterial activity against Staphylococcus aureus ARC516 infected in CD1 mouse neutropenic thigh infection model assessed as 1 log reduction in colony forming unit per […] at 48 mg/kg, ip qd administered 2 hrs post-infection measured 24 hrs post-treatment relative to vehicle treated control; assay type: functional; conditions: route intraperitoneal; in short: as §3

Structure (SMILES)	MIC (Pseudomonas aeruginosa) [µg/mL]	MIC (Escherichia coli) [µg/mL]	MIC (Staphylococcus aureus [4]) [µg/mL]	logD [6]	IC50 [17] [nM]	MIC (Streptococcus pneumoniae) [µg/mL]	fraction unbound at 16 h, 10 µM [20]	IC50 [1] [nM]	also measured
O=C1COc2ccc(CNC3CCN(CCN4C(=O)COc5ccc(F)cc54)CC3)nc2N1	3 (≈ 6.59 µM)	0.25 (≈ 0.549 µM)	0.25 (≈ 0.549 µM)	0.9	–	0.5 (≈ 1.1 µM)	0.17	–	–
COc1ccc2c(c1)N(CCN1CCC(NCc3ccc4c(n3)NC(=O)CO4)CC1)C(=O)CO2	4 (≈ 8.56 µM)	0.25 (≈ 0.535 µM)	0.13 (≈ 0.278 µM)	0.87	5	0.5 (≈ 1.07 µM)	0.11	–	–
COc1ccc2c(c1)N(CCN1CCC(NCc3cc4c(cn3)OCCO4)CC1)C(=O)CS2	> 8	> 8	8 (≈ 17 µM)	–	–	> 8	0.09	–	–
COc1ccc2c(C)cc(=O)n(CCN3CCC(NCc4cc5c(cn4)OCCO5)CC3)c2c1	> 8	0.5 (≈ 1.08 µM)	0.02 (≈ 0.0431 µM)	1.72	–	0.03 (≈ 0.0646 µM)	–	23000	–
COc1ccc2c(c1)N(CCN1CCC(NCc3ccc4c(n3)NC(=O)CO4)CC1)C(=O)CC2	> 8	> 8	> 8	0.66	780	> 8	0.04	29000	–
COc1ccc2ccc(=O)n(CCN3CCC(NCc4cc5c(cn4)OCCO5)CC3)c2n1	> 8	0.5 (≈ 1.11 µM)	0.02 (≈ 0.0443 µM)	1.16	2	0.05 (≈ 0.111 µM)	0.31	40000	–
COc1cc2c(ccc(=O)n2CCN2CCC(NCc3cc4c(cn3)OCCO4)CC2)cn1	> 8	8 (≈ 17.7 µM)	1 (≈ 2.21 µM)	0.68	28	1 (≈ 2.21 µM)	0.17	–	–

More lines, main results first:

MIC (Pseudomonas aeruginosa) [µg/mL]	MIC (Escherichia coli) [µg/mL]	MIC (Staphylococcus aureus [4]) [µg/mL]	logD [6]	IC50 [17] [nM]	MIC (Streptococcus pneumoniae) [µg/mL]	fraction unbound at 16 h, 10 µM [20]	Structure (SMILES)	IC50 [1] [nM]	also measured
4 (≈ 8.86 µM)	0.5 (≈ 1.11 µM)	0.02 (≈ 0.0443 µM)	0.93	5	0.06 (≈ 0.133 µM)	0.57	COc1ccc2ncc(=O)n(CCN3CCC(NCc4cc5c(cn4)OCCO5)CC3)c2c1	19000	clearance [2]: 338 mL/min/kg; FC (Staphylococcus aureus [3]): 0.05; Vd [5]: 32 L/kg; FC (Staphylococcus aureus [7]): 1.5; FC (Staphylococcus aureus [8]): 1.17; AUC [9]: 190 ng·h/mL; clearance [10]: 21 mL/min/kg; AUC [11]: 2300 ng·h/mL; AUC (Mus musculus [12]): 1.17 µg/h/mL; AUC (Mus musculus [13]): 0.76 µg/h/mL; AUC (Mus musculus [14]): 1.79 µg/h/mL; half-life [15]: 8.3 h; AUC (Mus musculus [16]): 0.47 µg/h/mL; Vd [18]: 11 L/kg; half-life [19]: 2.8 h; FC (Staphylococcus aureus [21]): 2.79
> 8	2 (≈ 4.42 µM)	0.13 (≈ 0.287 µM)	0.2	13	0.25 (≈ 0.552 µM)	0.27	COc1ncc2ccc(=O)n(CCN3CCC(NCc4cc5c(cn4)OCCO5)CC3)c2n1	206000	–
> 8	1.5 (≈ 3.33 µM)	0.03 (≈ 0.0666 µM)	1.32	22	0.06 (≈ 0.133 µM)	0.31	COc1ccc2ccc(=O)n(CCN3CCC(NCc4cc5c(cn4)OCCO5)CC3)c2c1	34000	–

Reference: ChEMBL document CHEMBL1914454, “Novel N-linked aminopiperidine inhibitors of bacterial topoisomerase type II: broad-spectrum antibacterial agents with reduced hERG activity” (J Med Chem, 2011)
